Experimental data taken from ChEMBL document CHEMBL4270616, “Asymmetrical meta-methoxylated diarylpentanoids: Rational design, synthesis and anti-cancer evaluation in-vitro” (Eur J Med Chem, 2018).

Experiments:
A549 [1] = test: Cytotoxicity against human A549 cells after 72 hrs by MTT assay; assay type: functional, cell-based; conditions: A549, 72 h
How it was run: (§1)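 Tumour lines kept in DMEM with 10% FBS and 1% penicillin/streptomycin at 37°C, 5% CO2. Seeded at 1500-5000 cells/well by doubling time and size, 24 h, then compound in DMSO-containing medium (final DMSO 0.1%) for 72 h. MTT (5 mg/mL) 4 h at 37°C, DMSO solubilisation, absorbance at 570 nm.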

HT-1080 [2] = test: Cytotoxicity against human HT1080 cells after 72 hrs by MTT assay; assay type: functional, cell-based; conditions: HT-1080, 72 h; how it was run: as §1
NHDF = test: Cytotoxicity against NHDF after 72 hrs by MTT assay; assay type: cell-based; conditions: Homo sapiens
How it was run: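 NHDF grown in DMEM with 5% FBS at 37°C, 5% CO2. Seeded at 1500-5000 cells/well, 24 h, then compound added in DMSO-containing medium (final DMSO 0.1%) for 72 h. MTT (5 mg/mL in medium) added for 4 h at 37°C, formazan dissolved in DMSO, absorbance read at 570 nm.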

SW-620 [3] = test: Cytotoxicity against human SW620 cells assessed as inhibition of cell proliferation at 20 uM after 72 hrs by MTT assay relative to control; assay type: functional; conditions: SW-620, 72 h
How it was run: (§2)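 Single-concentration screen at 20 μM with 72 h exposure in DMEM with 10% FBS, final DMSO 0.1%. Read-out was MTT (5 mg/mL, 4 h, 37°C), DMSO solubilisation and absorbance at 570 nm, expressed as percent inhibition. Lines reaching a threshold percentage went on to IC50 determination.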

SW-620 [4] = test: Cytotoxicity against human SW620 cells after 72 hrs by MTT assay; assay type: functional, cell-based; conditions: SW-620, 72 h; how it was run: as §1
A549 [5] = test: Cytotoxicity against human A549 cells assessed as inhibition of cell proliferation at 20 uM after 72 hrs by MTT assay relative to control; assay type: functional; conditions: A549, 72 h; how it was run: as §2
MCF7 [6] = test: Cytotoxicity against human MCF7 cells assessed as inhibition of cell proliferation at 20 uM after 72 hrs by MTT assay relative to control; assay type: functional; conditions: MCF7, 72 h; how it was run: as §2
[7] = Cytotoxicity against human EJ28 cells assessed as inhibition of cell proliferation at 20 uM after 72 hrs by MTT assay relative to control; assay type: functional; conditions: EJ-28, 72 h; how it was run: as §2
[8] = Cytotoxicity against human EJ28 cells after 72 hrs by MTT assay; assay type: functional, cell-based; conditions: EJ-28, 72 h; how it was run: as §1
HT-1080 [9] = test: Cytotoxicity against human HT1080 cells assessed as inhibition of cell proliferation at 20 uM after 72 hrs by MTT assay relative to control; assay type: functional; conditions: HT-1080, 72 h; how it was run: as §2
MCF7 [10] = test: Cytotoxicity against human MCF7 cells after 72 hrs by MTT assay; assay type: functional, cell-based; conditions: MCF7, 72 h; how it was run: as §1

Compound | IC50 (A549 [1]) [µM] | IC50 (HT-1080 [2]) [µM] | IC50 (NHDF) [µM] | inhibition at 20 µM (SW-620 [3]) [%] | IC50 (SW-620 [4]) [µM] | inhibition at 20 µM (A549 [5]) [%] | inhibition at 20 µM (MCF7 [6]) [%] | inhibition at 20 µM [7] [%] | IC50 [8] [µM] | inhibition at 20 µM (HT-1080 [9]) [%] | IC50 (MCF7 [10]) [µM]
COc1ccc(/C=C2\CCC/C(=C\c3ccc(O)cc3)C2=O)cc1OC | > 20 | 16.8 | 26.1 | > 50 | 7.7 | > 50 | > 50 | > 50 | 16.6 | > 50 | 17
COc1cccc(/C=C2\CCC/C(=C\c3cccc(Br)c3)C2=O)c1OC | > 20 | 12.2 | 23.9 | > 50 | 8.8 | > 50 | > 50 | > 50 | 12.1 | > 50 | 11.7
COc1ccc(/C=C2\CCC/C(=C\c3cccc(Cl)c3)C2=O)cc1OC | 11 | 4.9 | 11.9 | > 50 | 5.1 | > 50 | > 50 | > 50 | 5.4 | > 50 | 6
COc1cccc(/C=C2\CCC/C(=C\c3cccc(O)c3)C2=O)c1OC | > 20 | 8.5 | 19.3 | > 50 | 6.4 | > 50 | > 50 | > 50 | 8.5 | > 50 | 8.8
COc1ccc(/C=C2\CCC/C(=C\c3ccc(Cl)cc3)C2=O)cc1OC | 10.1 | 4.8 | 11.2 | > 50 | 5.9 | > 50 | > 50 | > 50 | 5.7 | > 50 | 6.3
COc1cc(/C=C2\CCC/C(=C\c3ccc(OC)c(OC)c3)C2=O)cc(OC)c1 | 5.1 | 2.6 | 6.5 | > 50 | 2.5 | > 50 | > 50 | > 50 | 3 | > 50 | 3.9
COc1cccc(/C=C2\CCC/C(=C\c3ccccc3Br)C2=O)c1OC | > 20 | 10.8 | > 50 | > 50 | 12.1 | > 50 | > 50 | > 50 | 10.8 | > 50 | 9.7
COc1cccc(/C=C2\CCC/C(=C\c3ccc(Cl)cc3Cl)C2=O)c1OC | > 20 | > 20 | 49.2 | > 50 | 16.3 | > 50 | > 50 | > 50 | > 20 | > 50 | > 20
COc1ccc(/C=C2\CCC/C(=C\c3ccc(OC)c(OC)c3)C2=O)c(OC)c1 | > 20 | 17.1 | > 50 | > 50 | > 20 | > 50 | > 50 | > 50 | > 20 | > 50 | 15.6
COc1ccc(/C=C2\CCC/C(=C\c3ccc(OC)c(OC)c3)C2=O)cc1OC | 8.5 | 3 | 9.7 | > 50 | 4.5 | > 50 | > 50 | > 50 | 3.5 | > 50 | 13.5
COc1cccc(/C=C2\CCC/C(=C\c3ccc(O)cc3)C2=O)c1OC | > 20 | > 20 | > 50 | > 50 | > 20 | > 50 | > 50 | > 50 | > 20 | > 50 | > 20
COc1cccc(/C=C2\CCC/C(=C\c3cc(OC)c(OC)c(OC)c3)C2=O)c1OC | 5.9 | 2.3 | 7.9 | > 50 | 2.5 | > 50 | > 50 | > 50 | 2.4 | > 50 | 1.4
COc1cccc(/C=C2\CCC/C(=C\c3ccc(Cl)c(Cl)c3)C2=O)c1OC | > 20 | 10.8 | 25.5 | > 50 | 10 | > 50 | > 50 | > 50 | 12.1 | > 50 | 9
COc1cccc(/C=C2\CCC/C(=C\c3cccc(OC)c3OC)C2=O)c1 | 16.4 | 9.9 | 16.4 | > 50 | 7 | > 50 | > 50 | > 50 | 10 | > 50 | 5.9
COc1cccc(/C=C2\CCC/C(=C\c3ccc(Br)cc3)C2=O)c1OC | > 20 | 13.7 | 21.4 | > 50 | 11.1 | > 50 | > 50 | > 50 | 15.2 | > 50 | 13.8
COc1ccc(/C=C2\CCC/C(=C\c3ccc(O)c(Cl)c3)C2=O)cc1OC | > 20 | 7.6 | 21.9 | > 50 | 7.1 | > 50 | > 50 | > 50 | 8 | > 50 | 12.3
COc1ccc(/C=C2\CCC/C(=C\c3cccc(Cl)c3Cl)C2=O)cc1OC | > 20 | 8.8 | 18.5 | > 50 | 10.8 | > 50 | > 50 | > 50 | 10.4 | > 50 | 14.3
COc1cccc(/C=C2\CCC/C(=C\c3cccc(Cl)c3)C2=O)c1OC | > 20 | 10.3 | 21.4 | > 50 | 9.1 | > 50 | > 50 | > 50 | 11.3 | > 50 | 12
COc1ccccc1/C=C1\CCC/C(=C\c2cccc(OC)c2OC)C1=O | > 20 | 14.1 | 31.3 | > 50 | > 20 | > 50 | > 50 | > 50 | 16.6 | > 50 | 12
COc1ccc(/C=C2\CCC/C(=C\c3ccc(Cl)c(Cl)c3)C2=O)cc1OC | 6.9 | 3.1 | 10.1 | > 50 | 4 | > 50 | > 50 | > 50 | 3.4 | > 50 | 4.4
